According to ChEMBL document CHEMBL4354828, “Discovery of Taniborbactam (VNRX-5133): A Broad-Spectrum Serine- and Metallo-β-lactamase Inhibitor for Carbapenem-Resistant Bacterial Infections” (J Med Chem, 2020):
pIC50: −log10 of the molar value.

Legend:
[1] = AUC (infinity) in mouse at 10 mg/kg, iv after 1 to 6 hrs by LC-MS/MS analysis; type: ADME, organism-based; set-up: dose 10 mg/kg, time infinity, route intravenous; conditions: in vivo
[2] = Inhibition of bacterial CMY-2 using nitrocefin as substrate preincubated for 15 mins followed by susbtrate addition and measured after 10 mins by spectrophotometric method; set-up: species or system Bacteria
[3] = Inhibition of bacterial IMP-1 using nitrocefin as substrate preincubated for 15 mins followed by susbtrate addition and measured after 10 mins by spectrophotometric method; set-up: species or system Bacteria
[4] = Inhibition of bacterial KPC-2 using imipenem as substrate preincubated for 15 mins followed by susbtrate addition and measured after 10 mins by spectrophotometric method; set-up: species or system Bacteria
[5] = Inhibition of bacterial VIM-2 using nitrocefin as substrate preincubated for 15 mins followed by susbtrate addition and measured after 10 mins by spectrophotometric method; set-up: species or system Bacteria
Outline: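 Purified β-lactamase inhibition. IC50 values are the average of duplicates unless otherwise indicated.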

[6] = Inhibition of bacterial OXA-1 using nitrocefin as substrate preincubated for 15 mins followed by susbtrate addition and measured after 10 mins by spectrophotometric method; set-up: species or system Bacteria
[7] = Inhibition of bacterial OXA-48 using nitrocefin as substrate preincubated for 15 mins followed by susbtrate addition and measured after 10 mins by spectrophotometric method; set-up: species or system Bacteria
[8] = Inhibition of bacterial NDM-1 using cefepime as substrate preincubated for 15 mins followed by susbtrate addition and measured after 10 mins by spectrophotometric method; set-up: species or system Bacteria
[9] = Inhibition of bacterial CTX-M-15 using cefotaxime as substrate preincubated for 15 mins followed by susbtrate addition and measured after 10 mins by spectrophotometric method; set-up: species or system Bacteria

Row | SMILES | AUC(0-inf) [1] | pIC50 [2] | pIC50 [3] | pIC50 [4] | pIC50 [5] | pIC50 [6] | pIC50 [7] | pIC50 [8] | pIC50 [9]
1 | CO/N=C(\C(=O)N[C@@H]1C(=O)N2C(C(=O)[O-])=C(C[N+]3(C)CCCC3)CS[C@H]12)c1csc(N)n1 | 15800 ng·h/mL |  |  |  |  |  |  |  | 
2 | O=C(O)[C@H]1/C(=C/CO)O[C@@H]2CC(=O)N21 [CLAVULANIC ACID] |  | < 4.00 | < 4.00 | 5.74 | < 4.00 | 6.92 | 4.52 | < 4.00 | 7.40
